Screening results from PubChem.
Most compounds without a hit are left out; they make up all but 2.5% or so of the library.
HTRA1 inh: HTRA1 serine protease inhibitors, primary screen, biochemical, fluorescence polarization, HTS. hit rate 0.5% among 340,000. Q92743. inhibition, % at 5.96 µM. recombinant HTRA1, FP-rhodamine activity-based probe; in the data active means inhibition above about 36%;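 further: 0% = enzyme with DMSO and 100% = wells lacking enzyme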
PRMT1 FP inh: PRMT1 methyltransferase inhibitors, primary screen, biochemical, fluorescence polarization. recombinant PRMT1, activity-based probe fluorescence polarization. inhibition, % at 2.79 µM. hit rate 1.3% among 370,000. AID 652257, 2013;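 active means inhibition above about 21% made by adding two undisclosed values, limit read from the data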
Target sequence (Q99873 whole entry, looked up): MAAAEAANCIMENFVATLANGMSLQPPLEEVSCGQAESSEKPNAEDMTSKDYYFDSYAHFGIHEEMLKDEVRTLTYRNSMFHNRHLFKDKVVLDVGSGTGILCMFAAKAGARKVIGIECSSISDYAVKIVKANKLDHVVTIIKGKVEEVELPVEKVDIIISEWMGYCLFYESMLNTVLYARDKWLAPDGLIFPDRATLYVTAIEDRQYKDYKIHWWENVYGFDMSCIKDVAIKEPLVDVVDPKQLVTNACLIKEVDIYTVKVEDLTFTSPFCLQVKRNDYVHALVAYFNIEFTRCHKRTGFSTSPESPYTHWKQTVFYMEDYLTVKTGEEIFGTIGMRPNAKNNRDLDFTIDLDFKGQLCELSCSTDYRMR
mABHD4 FP: ABHD4 inhibitors, primary screen, biochemical, fluorescence polarization, mouse; (Lyso)-N-acylphosphatidylethanolamine lipase (Mus musculus), Q8VD66; purified mABHD4, FP-Rh probe fluorescence polarization; inhibition, % at 8.92 µM; hit rate 0.54% among 370,000; AID 720543, 2013;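 active means inhibition exceeding the mean over every tested compound plus 3 SD, cut at about 30% in these data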;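 further: 0% = plate median of compound wells and 100% = S159A mutant with DMSO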
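Assay system: mABHD4 protein; medium: HEPES pH 7.0, NaCl, Pluronic buffer; dosing: 8.92 µM, single dose; schedule: 45 min + 60 min at 25 °C; signal: FP readout, ex 525 nm / em 598 nm; read-out: normalized percent inhibition of probe labeling; repeats: single replicate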
SIAE inh: human SIAE inhibitors, primary screen, biochemical, fluorescence polarization, FP-Rh probe, 1536-well HTS; Sialate O-acetylesterase (Homo sapiens), Q9HAT2; SIAE FP-Rh probe binding; inhibition, % at 9.66 µM; hit rate 0.69% among 370,000; AID 1053197, 2014;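 active means inhibition above a cutoff: mean of compounds within the control limits plus 3 SD of those, cut at about 17% in these data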;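 further: 0% = plate median of compound wells and 100% = probe without SIAE protein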
TCR CD3 inh: inhibitors of human TCR-CD3 interaction, primary screen, biochemical, fluorescence, TAMRA-labeled TCR probe; hit rate 0.37% among 360,000; inhibition, % at 9.4 µM; T-cell receptor (TCR); in the data active means inhibition above about 19%;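 further: recombinant mutant TCR 2C K166C tagged with TAMRA read by polarization; 0% = receptor in buffer alone and 100% = receptor with positive control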
PRMT1 confirm: PRMT1 methyltransferase inhibitors, confirmation, biochemical, fluorescence polarization, triplicate; shares compounds with PRMT1 FP inh; hit rate 42% among 3,300; recombinant His-PRMT1, activity-based probe fluorescence polarization; inhibition, % at 2.79 µM; AID 687036, 2013;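 active means mean inhibition across replicates above the hit cutoff derived for the earlier primary screen, cut at about 22% in these data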
* hit, by the source's call; . = not tested or not shown.

SMILES	HTRA1 inh	PRMT1 FP inh	mABHD4 FP	SIAE inh	TCR CD3 inh	PRMT1 confirm
COc1ccc(NC(=O)c2cccc(-c3ccc(O)cc3)c2)cn1	-19.4	41.4*	-6.1	-8.2	-5.3	17.4
O=C(O)c1cccc(S(=O)(=O)Nc2ccc(-c3ccccc3)cc2)c1	-10.0	-6.1	8.4	-5.9	2.8	.
O=C(CSc1nc2ccccc2nc1N1CCCCC1)N1CCN(S(=O)(=O)c2ccccc2)CC1	.	6.5	-0.2	-0.7	.	.
Cc1cc(Br)cn2c(Cc3ccccc3C(F)(F)F)c(-c3ccco3)nc12	.	39.9*	-3.3	0.7	2.8	23.2*
CC(C)C1CC(N(C)C)=CC(=S)N1 (centres undefined)	.	35.2*	2.5	4.8	-0.1	1.1
O=C(CSc1nnc(NC2CCCCC2)s1)Nc1ccc2c(c1)C(=O)c1ccccc1C2=O	3.5	0.2	11.8	5.5	3.3	.
O=C(CN1CCN(c2ccc(O)cc2)CC1)NC(c1ccccc1)c1ccccc1	9.4	25.3*	17.2	3.5	-6.4	7.9
CCOc1ccc(CCN2CN(C3CCCCC3)CNC2=S)cc1OCC	-0.7	-5.0	-4.6	-4.4	1.2	.
CC1Cc2cc(S(=O)(=O)NCc3ccccc3)ccc2N1C(=O)C1CC1 (centres undefined)	3.5	46.5*	-11.3	-4.6	-4.7	3.3
S=P(N1CC1)(N1CC1)N1CC1	1.2	39.6*	-7.1	7.3	6.0	10.3
Cc1ccc(-c2nnc(SCC(=O)NNC(=S)Nc3ccccc3)n2C2CCCCC2)cc1	.	2.8	16.8	6.6	.	.
Cc1nc(N2CCN(C(=O)C3CC3)CC2)c2c3c(sc2n1)CC(C)CC3 (centres undefined)	.	3.0	-3.0	-5.5	.	.
COc1cccc(C(=O)n2ccc3ccc(-c4ccc5ccn(C(=O)c6cccc(OC)c6)c5c4)cc32)c1	.	0.0	-2.1	-8.5	.	.
Cn1ccc2ccc(-c3ccc4c(c3)[C@]3(CCC[C@@H](OCc5ccccc5)[C@@H]3NC(=O)CCc3ccccc3)C(=O)N4Cc3ccccc3)cc21	.	4.6	-6.4	-3.6	.	.
Cc1cccc(C)c1NC(=O)COC(=O)CCc1c[nH]c2ccccc12	0.5	30.1*	9.8	6.4	15.5	-1.1
CCNC(=O)N1CCN(c2ccc(N3CCN(C(=O)NCC)[C@@H](C)C3)c(C)c2)[C@H](C)C1	.	2.4	-3.2	6.0	-2.5	.
CCCS(=O)(=O)c1c(S(=O)(=O)CCC)c2c(N)cccn2c1C(=O)c1ccc(F)cc1	2.9	25.6*	2.7	3.0	-12.6	6.8
COc1ccc(N/C=C2/Sc3ccccc3NC2=O)cc1	8.9	32.5*	4.7	6.3	0.9	30.3*
Cc1ccc(Cn2nnc3c2-c2cc(F)ccc2S(=O)(=O)N(C(C)(C)C)C3)cc1	.	-3.6	-8.7	3.9	.	.
COc1ccc(-n2sc3c(c2=S)-c2cc(OC)ccc2NC3(C)C)cc1	8.8	-1.0	6.2	12.9	2.2	.
C=CCn1c(SCC(C)=O)nc2scc(-c3ccco3)c2c1=O	2.4	49.4*	5.9	-8.8	-0.6	22.3*
CCOc1ccccc1/C=N/NC(=O)c1cccc(S(=O)(=O)N(CC)CC)c1	-2.1	0.7	-2.0	-5.9	4.8	.
CC(=O)N(c1ccccc1)C1SC(=O)N(c2ccccc2)C1=O (centres undefined)	-3.5	13.1	5.3	1.3	4.6	.
O=C(CSc1nc(O)c(Cc2ccccc2)c(=O)[nH]1)c1ccccc1	8.1	47.4*	6.6	-2.8	4.1	34.0*
S=C(NCc1ccco1)Nc1cc(-c2ccccc2)[nH]n1	-38.5	31.9*	-27.2	-6.8	-6.7	28.9*
NS(=O)(=O)c1ccc(N/C=C\C(=O)c2ccc(F)cc2)cc1	-6.6	-0.5	-5.7	-6.5	7.0	.
CC(=O)Nc1ccc(C2=NNC(=NCC3CCCO3)SC2)cc1 (centres undefined)	4.0	40.9*	-3.1	-0.1	-4.3	33.2*
CCC1(C)Cc2c(C#N)c(N)sc(=S)c2CO1 (centres undefined)	9.9	27.5*	3.8	-1.3	2.8	27.3*
CC(=O)C1=C(S(=O)(=O)c2ccc(C)cc2)CS(=O)(=O)C1	-0.5	75.6*	-2.9	-5.3	-6.6	89.2*
